The results in this text go back to ChEMBL document CHEMBL1123778, “Synthesis and 5-lipoxygenase inhibitory activity of 5-hydroperoxy-6,8,11,14-eicosatetraenoic acid analogues” (J Med Chem, 1987).

Each structure is given as a SMILES string.

The target in experiment [1] is T1, Polyunsaturated fatty acid 5-lipoxygenase (Rattus norvegicus, UniProt P12527).
T1 sequence (P12527 whole entry): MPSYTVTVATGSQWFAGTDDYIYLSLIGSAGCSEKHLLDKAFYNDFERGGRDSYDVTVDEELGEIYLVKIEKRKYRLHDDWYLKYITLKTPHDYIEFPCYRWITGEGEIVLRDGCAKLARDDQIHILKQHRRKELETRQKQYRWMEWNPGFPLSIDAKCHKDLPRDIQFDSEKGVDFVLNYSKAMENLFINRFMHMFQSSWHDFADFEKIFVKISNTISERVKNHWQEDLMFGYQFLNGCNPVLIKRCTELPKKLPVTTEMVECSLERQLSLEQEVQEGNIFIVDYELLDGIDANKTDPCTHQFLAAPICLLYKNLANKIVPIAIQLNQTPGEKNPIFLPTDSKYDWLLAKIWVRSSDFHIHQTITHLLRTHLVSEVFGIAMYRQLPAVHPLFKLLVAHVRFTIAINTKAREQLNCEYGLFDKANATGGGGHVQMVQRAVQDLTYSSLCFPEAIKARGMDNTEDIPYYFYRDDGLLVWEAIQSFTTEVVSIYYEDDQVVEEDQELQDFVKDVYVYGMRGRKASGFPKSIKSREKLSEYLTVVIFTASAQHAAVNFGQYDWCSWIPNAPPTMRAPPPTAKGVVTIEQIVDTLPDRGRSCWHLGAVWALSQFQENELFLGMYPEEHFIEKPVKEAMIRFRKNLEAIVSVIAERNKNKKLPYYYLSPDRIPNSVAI
Briefly: In vitro inhibitory activity against 5-lipoxygenase from rat basophilic leukemia cells.

Experiment [2] deals with T2, Polyunsaturated fatty acid 5-lipoxygenase (Rattus norvegicus) (UniProt P12527).
T2 sequence (whole entry): T1 sequence (P12527 whole entry)
Briefly: In vitro inhibitory activity against 5-Lipoxygenase from rat basophilic leukemia cells at 30 uM concentration. In outline: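 20000g supernatant of homogenized RBL-1 cells (7.5×10^6 cell equivalents/mL) preincubated 20 min at 37 °C with inhibitor or vehicle (2% Me₂SO) in pH 6.8 BES/PIPES buffer with EDTA, NaCl, 0.7 mM CaCl₂. Reaction started with 66 μM [¹⁴C]arachidonic acid. [¹⁴C]-5-HETE counted by liquid scintillation, corrected for [³H]-5-HETE recovery. Inhibition = % reduction vs control.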

Take `CCCCC/C=C\C/C=C\C\C=C/C=C/C(CCCC(=O)O)=N/NC(N)=O`: the half-maximal inhibitory concentration (IC50) (in general, the concentration that inhibits the measured activity by half) in experiment [1] worked out at 7 µM.
In the case of `CCCCC/C=C\C/C=C\C/C=C\C=C\C(CCCC(=O)O)C(=O)NO` (centres undefined), the midpoint of inhibition in experiment [1], the IC50, lay at 1.4 µM.
In turn, `CCCCC/C=C\C/C=C\C/C=C\C=C\C(=O)CCCC(=O)O` [5-OXO-ETE] came in with a 50% inhibitory concentration (IC50) in experiment [1] of 18 µM.
As to `CCCCC/C=C\C/C=C\C/C=C\C=C\C(CCCC(=O)O)CCC(=O)NO` (centres undefined), the IC50 in experiment [1] turned out to be 2.8 µM.
On the same count and under the same terms, the figure for `CCCCC/C=C\C/C=C\C/C=C\C=C\C(CCCS)CCCC(=O)O` (centres undefined) is 36 µM; for `CCCCC/C=C\C/C=C\C/C=C\C=C\C(CCO)CCCC(=O)O` (centres undefined) it is 22 µM; for `CCCCC/C=C\C/C=C\C/C=C\C=C\C(CCCC(=O)O)CC(=O)NO` (centres undefined) it is 0.19 µM.
On the same count and under the same terms, the figure for `CCCCC/C=C\C/C=C\C/C=C\C=C\C(CS)CCCC(=O)O` (centres undefined) is 11 µM; for `CCCCC/C=C\C/C=C\C/C=C\C=C\C1CC(=O)CC(CC(=O)O)C1` (centres undefined) it is 59 µM; for `CCCCC/C=C\C/C=C\C/C=C\C=C\C(CCCC(=O)O)CC(=O)O` (centres undefined) it is 96 µM.
For the compound `CCCCC/C=C\C/C=C\C/C=C\C=C\C(CO)CCCC(=O)O` (centres undefined), the IC50 in experiment [1] came to 29 µM.
`CCCCC/C=C\C/C=C\C/C=C\C=C\C(CCS)CCCC(=O)O` (centres undefined) showed an IC50 in experiment [1] of 25 µM.
On to `CCCCC/C=C\C/C=C\C/C=C\C/C=C\CCCC(=O)NO`, for which the IC50 in experiment [1] was 2.2 µM.
On the same count and under the same terms, the figure for `CCCCC/C=C\C/C=C\C/C=C\C=C\C(CCCC(=O)O)OC(C)=O` (centres undefined) is 68 µM; for `CCCCC/C=C\C/C=C\C/C=C\C=C\C(S)CCCC(=O)O` (centres undefined) it is 7.6 µM; for `CCCCC/C=C\C/C=C\C/C=C\C=C\C(CCCC(=O)O)NO` (centres undefined) it is 21 µM.
Consider `CCCCC/C=C\C/C=C\C/C=C\C=C\C1CCCC(=O)N1` (centres undefined), for which, in experiment [1], the IC50 worked out at 10 µM.
Still for that read-out and setting: the figure for `CCCCC/C=C\C/C=C\C/C=C\C=C\C(O)CCCC(=O)NO` (centres undefined) is 2.1 µM; for `CCCCC/C=C\C/C=C\C\C=C/C=C/C(CCCC(=O)O)=N/N=C(/N)S` it is 7.9 µM.
Turning to `CCCCC/C=C\C/C=C\C\C=C/C=C/C(CCCC(=O)O)=N/O`, the half-maximal inhibitory concentration (IC50) in experiment [1] came to 11 µM.
The same measure, in the same setting: the figure for `CCCCC/C=C\C/C=C\C/C=C\C=C\C1CCCC(=O)O1` (centres undefined) is 27 µM.
On to `CCCCC/C=C\C/C=C\C/C=C\C=C\C1CCCC(=O)C1` (centres undefined), for which the inhibition (usually the drop in the measured response relative to a control, in per cent) in experiment [2] amounted to 27%.
Regarding `CCCCC/C=C\C/C=C\C/C=C\C=C\C(CCCO)CCCC(=O)O` (centres undefined), in experiment [1], the 50% inhibitory concentration (IC50) was found to be 97 µM. This counts as double-digit micromolar.
As for `CCCCC/C=C\C/C=C\C/C=C\C=C\C(N)CCCC(=O)O` (centres undefined), the IC50 in experiment [1] amounted to 25 µM.
